Measured values taken from ChEMBL document CHEMBL1833877, “Antinociceptive properties of bergenin” (J Nat Prod, 2011).
The source made the active and inactive calls. The calls are words filed in the database; no cut-off is given here.

Assays:
Mus musculus [1] = test: Toxicity in mouse assessed as necrosis in gastric mucosa at 50 mg/kg, ip for seven consecutive days relative to control; type: organism-based; parameters: dose 50 mg/kg, route intraperitoneal; conditions: in vivo
How it was run: (§1)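 After 7 daily ip doses, stomachs were cryosectioned at 3 μm and stained with H&E. Sections were scored blind 0–4 for inflammatory infiltrate, edema, epithelial loss and necrosis. Ten fields (40×) were read per section, means ± SEM.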

Mus musculus [2] = test: Antinociceptive activity against formalin-induced pain in mouse assessed as paw licking during early phase (0 to 10 mins) at 100 mg/kg, ip administered 40 mins before formalin challenge; type: functional, organism-based; parameters: dose 100 mg/kg
How it was run: (§2)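 Mice were acclimated 30 min in an observation chamber, then given 20 μL of 2.5% formalin sc into the dorsal hind paw. Dosing was ip (2% DMSO/saline vehicle) 40 min beforehand. Time spent licking the injected paw was scored over 0–10 min and 10–60 min. n = 6/group, means ± SEM, ANOVA with Tukey.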

Mus musculus [3] = test: Inhibition of TNF-alpha production in Freund's complete adjuvant-induced mouse at 50 mg/kg, ip administered 40 mins before CFA challenge measured after 2 hrs by ELISA; type: functional, organism-based; parameters: dose 50 mg/kg
How it was run: (§3)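 CFA was given intraplantar, with ip dosing (2% DMSO/saline vehicle) 40 min earlier. At 2 h, paw skin was taken under terminal halothane anesthesia. Tissue was extracted (100 mg/mL PBS with 0.4 M NaCl, 0.05% Tween 20 and protease inhibitors) and centrifuged at 3000g for 10 min. Supernatant was assayed by mouse ELISA, in pg/mL. n = 6/group.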

Mus musculus [4] = test: Inhibition of IL1-beta production in Freund's complete adjuvant-induced mouse at 100 mg/kg, ip administered 40 mins before CFA challenge measured after 2 hrs by ELISA; type: functional, organism-based; parameters: dose 100 mg/kg; how it was run: as §3
Mus musculus [5] = test: Toxicity in mouse assessed as liver function measuring serum AST level at 100 mg/kg, ip for seven consecutive days relative to control; type: organism-based; parameters: dose 100 mg/kg, route intraperitoneal; conditions: in vivo
How it was run: (§4)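 Mice were weighed and dosed ip once daily for 7 consecutive days, vehicle controls alongside, and monitored for toxic signs and general appearance. At the end, retro-orbital blood was taken under light anesthesia for leukocyte counts. Serum, from blood centrifuged at 2500 rpm for 15 min without anticoagulant, was used for ALT and AST.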

Mus musculus [6] = test: Antinociceptive activity against formalin-induced pain in mouse assessed as paw licking during early phase (0 to 10 mins) at 50 mg/kg, ip administered 40 mins before formalin challenge; type: functional, organism-based; parameters: dose 50 mg/kg; how it was run: as §2
Mus musculus [7] = test: Antinociceptive activity against Freund's complete adjuvant-induced paw inflammation in mouse assessed as reduction in paw edema at 100 mg/kg, ip administered 40 mins before CFA challenge measured after 6 hrs; type: functional, organism-based; parameters: dose 100 mg/kg
How it was run: (§5)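 CFA (20 μL, 1 mg/mL heat-killed M. tuberculosis) was injected sc into the right hind plantar surface. Treatment was ip in 2% DMSO/saline 40 min before. Paw volume was read by plethysmometer before and after CFA, and edema taken as the volume difference (mm3/paw). n = 6 mice/group, means ± SEM, two-way ANOVA with Bonferroni.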

Mus musculus [8] = test: Toxicity in mouse assessed as gastric ulcer at 50 mg/kg, ip for seven consecutive days relative to control; type: organism-based, Stomach; parameters: dose 50 mg/kg, route intraperitoneal; conditions: in vivo; how it was run: as §1
Mus musculus [9] = test: Toxicity in mouse assessed as gastric inflammation at 50 mg/kg, ip for seven consecutive days relative to control; type: organism-based, Stomach; parameters: dose 50 mg/kg, route intraperitoneal; conditions: in vivo; how it was run: as §1
Mus musculus [10] = test: Toxicity in mouse assessed as change in general appearance at 100 mg/kg, ip for seven consecutive days relative to control; type: organism-based; parameters: dose 100 mg/kg, route intraperitoneal; conditions: in vivo; how it was run: as §4
Mus musculus [11] = test: Toxicity in mouse assessed as necrosis in gastric mucosa at 100 mg/kg, ip for seven consecutive days relative to control; type: organism-based; parameters: dose 100 mg/kg, route intraperitoneal; conditions: in vivo; how it was run: as §1
Mus musculus [12] = test: Toxicity in mouse assessed as gastric inflammation at 100 mg/kg, ip for seven consecutive days relative to control; type: organism-based, Stomach; parameters: dose 100 mg/kg, route intraperitoneal; conditions: in vivo; how it was run: as §1
Mus musculus [13] = test: Inhibition of IL10 production in Freund's complete adjuvant-induced C57BL/6 mouse paw at 100 mg/kg, ip administered 40 mins before CFA challenge measured after 3 hrs by ELISA; type: functional, organism-based; parameters: dose 100 mg/kg
How it was run: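 C57BL/6 wild-type mice received an ip dose 40 min before intraplantar CFA. Paw tissue IL-10 was read by ELISA 3 h after CFA, on protein extracts in PBS/0.4 M NaCl/Tween 20 with protease inhibitors. A saline group got 20 μL intraplantar saline instead. n = 6/group, means ± SEM, two-way ANOVA with Bonferroni.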

Mus musculus [14] = test: Toxicity in mouse assessed as renal function measuring serum creatinine level at 100 mg/kg, ip for seven consecutive days relative to control; type: organism-based; parameters: dose 100 mg/kg, route intraperitoneal; conditions: in vivo
How it was run: (§6)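 Once-daily ip dosing for seven consecutive days in male mice (22–28 g), with vehicle (2% DMSO in saline) as control. At the end of treatment, blood taken from the retro-orbital plexus under light anesthesia. Serum obtained without anticoagulant by centrifugation at 2500 rpm for 15 min, then assayed biochemically for urea and creatinine. Means ± SEM, 6–9 animals per group.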

Mus musculus [15] = test: Toxicity in mouse assessed as liver function measuring serum ALT level at 100 mg/kg, ip for seven consecutive days relative to control; type: organism-based; parameters: dose 100 mg/kg, route intraperitoneal; conditions: in vivo; how it was run: as §4
Mus musculus [16] = test: Toxicity in mouse assessed as change in general appearance at 50 mg/kg, ip for seven consecutive days relative to control; type: organism-based; parameters: dose 50 mg/kg, route intraperitoneal; conditions: in vivo; how it was run: as §4
Mus musculus [17] = test: Toxicity in mouse assessed as renal function measuring serum urea level at 50 mg/kg, ip for seven consecutive days relative to control; type: organism-based; parameters: dose 50 mg/kg, route intraperitoneal; conditions: in vivo; how it was run: as §6
Mus musculus [18] = test: Antinociceptive activity against formalin-induced pain in mouse assessed as paw licking during late phase (10 to 60 mins) at 50 mg/kg, ip administered 40 mins before formalin challenge; type: functional, organism-based; parameters: dose 50 mg/kg; how it was run: as §2
Mus musculus [19] = test: Toxicity in mouse assessed as renal function measuring serum urea level at 100 mg/kg, ip for seven consecutive days relative to control; type: organism-based; parameters: dose 100 mg/kg, route intraperitoneal; conditions: in vivo; how it was run: as §6
Mus musculus [20] = test: Inhibition of IL1-beta production in Freund's complete adjuvant-induced mouse at 50 mg/kg, ip administered 40 mins before CFA challenge measured after 2 hrs by ELISA; type: functional, organism-based; parameters: dose 50 mg/kg; how it was run: as §3
Mus musculus [21] = test: Toxicity in mouse assessed as liver function measuring serum ALT level at 50 mg/kg, ip for seven consecutive days relative to control; type: organism-based; parameters: dose 50 mg/kg, route intraperitoneal; conditions: in vivo; how it was run: as §4
Mus musculus [22] = test: Antinociceptive activity against Freund's complete adjuvant-induced paw inflammation in mouse assessed as reduction in paw edema at 100 mg/kg, ip administered 40 mins before CFA challenge measured after 2 hrs; type: functional, organism-based; parameters: dose 100 mg/kg; how it was run: as §5
Mus musculus [23] = test: Toxicity in mouse assessed as renal function measuring serum creatinine level at 50 mg/kg, ip for seven consecutive days relative to control; type: organism-based; parameters: dose 50 mg/kg, route intraperitoneal; conditions: in vivo; how it was run: as §6

For `COc1c(O)cc2c(c1O)[C@@H]1O[C@H](CO)[C@@H](O)[C@H](O)[C@H]1OC2=O` [BERGENIN], the Activity (Mus musculus [1]) was “Non-toxic”, the Activity (Mus musculus [2]) was “Active” and the inhibition (Mus musculus [3]) was “Active”. For the same molecule, the inhibition (Mus musculus [4]) was “Active”, the Activity (Mus musculus [5]) was “Non-toxic” and the Activity (Mus musculus [6]) was “Active”. For the same molecule, the Activity (Mus musculus [7]) was “inactive”, the Activity (Mus musculus [8]) was “Non-toxic” and the Activity (Mus musculus [9]) was “Non-toxic”. For the same molecule, the Activity (Mus musculus [10]) was “Non-toxic”, the Activity (Mus musculus [11]) was “Non-toxic” and the Activity (Mus musculus [12]) was “Non-toxic”. For the same molecule, the inhibition (Mus musculus [13]) was “inactive”, the Activity (Mus musculus [14]) was “Non-toxic” and the Activity (Mus musculus [15]) was “Non-toxic”. The Activity (Mus musculus [16]) was “Non-toxic”, the Activity (Mus musculus [17]) was “Non-toxic” and the Activity (Mus musculus [18]) was “Active”. The Activity (Mus musculus [19]) was “Non-toxic”, the inhibition (Mus musculus [20]) was “Active” and the Activity (Mus musculus [21]) was “Non-toxic”. For the same molecule, the Activity (Mus musculus [22]) was “Active” and the Activity (Mus musculus [23]) was “Non-toxic”.
